Measured values as given in article PMC2659690 (Molecular Pharmaceutics, 2008).
Where a SMILES comes first, the peptide text is derived from it. [ ]: non-standard residue; d: D form. Sar = CNCC(=O)O

Assays:
Chemical stability = assay type: physicochemical; details: pH 7.4 phosphate buffer, 37 °C; mean ± SD, n = 3
[1] = Stability in human plasma; assay type: in vitro ADME; details: undiluted human plasma, 37 °C; mean ± SD, n = 3
Caco-2 cell homogenates = assay: Enzymatic stability in Caco-2 cell homogenate; assay type: in vitro ADME, human; details: 500 μg/mL protein, 37 °C, mean ± SD, n = 3
AsPC-1 cell homogenates = assay: Enzymatic stability in AsPC-1 cell homogenate; assay type: in vitro ADME, human; details: 500 μg/mL protein, 37 °C, mean ± SD, n = 3
Capan-2 cell homogenates = assay: Enzymatic stability in Capan-2 cell homogenate; assay type: in vitro ADME, human; details: 500 μg/mL protein, 37 °C, mean ± SD, n = 3
thymidine phosphorylase = target: T1, thymidine phosphorylase (Homo sapiens, UniProt P19971); assay: Resistance to metabolism by thymidine phosphorylase; assay type: in vitro ADME; details: 200 μM substrate, TP 2.0 ng/μL, phosphate buffer pH 7.0, 37 °C; mean ± SD, n = 3
T1 sequence (P19971 11-482): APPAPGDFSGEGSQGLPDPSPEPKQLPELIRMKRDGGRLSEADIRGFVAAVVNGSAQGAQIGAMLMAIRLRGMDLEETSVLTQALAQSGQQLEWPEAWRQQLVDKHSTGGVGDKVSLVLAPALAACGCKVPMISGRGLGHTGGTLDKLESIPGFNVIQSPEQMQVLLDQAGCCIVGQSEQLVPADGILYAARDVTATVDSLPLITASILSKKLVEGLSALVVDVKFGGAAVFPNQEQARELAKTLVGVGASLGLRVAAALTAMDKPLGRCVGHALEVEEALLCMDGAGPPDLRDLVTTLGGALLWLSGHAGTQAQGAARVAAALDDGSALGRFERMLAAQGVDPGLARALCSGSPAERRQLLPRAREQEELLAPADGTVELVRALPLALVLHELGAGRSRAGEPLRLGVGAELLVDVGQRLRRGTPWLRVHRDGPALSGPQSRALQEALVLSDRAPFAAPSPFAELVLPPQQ

PEPT1 [2] = target: T2, PEPT1 (Homo sapiens, UniProt P46059); assay: [3H]Gly-Sar uptake inhibition in Caco-2 cells; assay type: cell-based; details: read-out: IC50 [3H]Gly-Sar uptake inhibition Caco-2; Caco-2 cells, 10 μmol/L Gly-Sar, 30 min; mean ± SD, n = 3
T2 sequence (P46059 1-708): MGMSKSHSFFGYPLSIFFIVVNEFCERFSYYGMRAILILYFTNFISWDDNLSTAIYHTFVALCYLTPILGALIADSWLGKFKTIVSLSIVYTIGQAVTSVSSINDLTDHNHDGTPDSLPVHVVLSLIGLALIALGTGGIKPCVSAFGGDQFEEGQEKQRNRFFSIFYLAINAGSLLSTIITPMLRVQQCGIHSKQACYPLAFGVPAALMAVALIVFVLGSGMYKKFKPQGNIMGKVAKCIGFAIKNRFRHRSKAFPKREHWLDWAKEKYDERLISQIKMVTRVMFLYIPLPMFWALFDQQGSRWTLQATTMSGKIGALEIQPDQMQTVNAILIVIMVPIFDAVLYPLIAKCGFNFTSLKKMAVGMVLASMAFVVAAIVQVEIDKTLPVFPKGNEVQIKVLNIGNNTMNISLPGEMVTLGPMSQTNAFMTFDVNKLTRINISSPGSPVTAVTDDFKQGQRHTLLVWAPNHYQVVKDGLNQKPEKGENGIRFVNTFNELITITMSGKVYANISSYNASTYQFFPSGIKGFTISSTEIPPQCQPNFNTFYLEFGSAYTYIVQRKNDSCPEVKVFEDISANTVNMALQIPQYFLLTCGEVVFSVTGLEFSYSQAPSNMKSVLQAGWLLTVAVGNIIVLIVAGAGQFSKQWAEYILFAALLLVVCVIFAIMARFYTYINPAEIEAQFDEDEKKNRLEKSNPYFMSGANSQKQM

PEPT1 [3] = target: T2, PEPT1; assay: [3H]Gly-Sar uptake inhibition in AsPC-1 cells; assay type: cell-based; details: read-out: IC50 [3H]Gly-Sar uptake inhibition AsPC-1; AsPC-1 cells, 10 μmol/L Gly-Sar, 30 min; mean ± SD, n = 3
PEPT1 [4] = target: T2, PEPT1; assay: [3H]Gly-Sar uptake inhibition in Capan-2 cells; assay type: cell-based; details: read-out: IC50 [3H]Gly-Sar uptake inhibition Capan-2; Capan-2 cells, 10 μmol/L Gly-Sar, 30 min; mean ± SD, n = 3
Capan-2 cell monolayers = assay: Apical-to-basolateral permeability across Capan-2 monolayers; assay type: in vitro ADME, human; details: 1 mM verapamil (efflux pump inhibitor); data not shown
Capan-2 cells = assay: Cell proliferation; assay type: cell-based; details: Homo sapiens, Capan-2, pH 6, read-out: GI50 Capan-2
Summary of the method: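 Capan-2 cells (passages 50-54) in antibiotic-free RPMI-1640 plus 10% FBS were plated at 125,000 per well and allowed 24 h to attach. After a rinse with pH 6.0 uptake buffer, they received test compound in the same buffer (twofold series, 4 to 0.25 mmol/L; buffer-only wells as 100% viability) for 4 h at 37 °C. Two washes and 24 h recovery in medium followed.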

Compound | t1/2 buffer pH 7.4 (Chemical stability) [min] | t1/2 human plasma [1] [min] | t1/2 cell homogenates Caco-2 (Caco-2 cell homogenates) [min] | t1/2 cell homogenates AsPC-1 (AsPC-1 cell homogenates) [min] | t1/2 cell homogenates Capan-2 (Capan-2 cell homogenates) [min] | t1/2 in the presence of thymidine phosphorylase (thymidine phosphorylase) [min] | IC50 (PEPT1 [2]) [µM] | IC50 (PEPT1 [3]) [µM] | IC50 (PEPT1 [4]) [µM] | effect of verapamil on permeability in Capan-2 cells (Capan-2 cell monolayers) | GI50 (Capan-2 cells) [µM]
5′-L-Valyl-L-phenylalanyl-floxuridine | 104.7 ± 7.0 | 76.0 ± 14.1 | 57.6 ± 9.3 | 51.6 ± 4.2 | 56.2 ± 12.8 | >500 | 2880 ± 10 | 1030 ± 80 | 460 ± 20 | – | –
NCC(=O)OC[C@H]1O[C@@H](n2cc(F)c(=O)[nH]c2=O)C[C@@H]1O [5′-L-glycyl-floxuridine] | 85.5 ± 3.2 | 72.1 ± 15.0 | 24.1 ± 2.0 | 27.6 ± 5.8 | 49.7 ± 5.6 | 250 ± 54 | 2280 ± 590 | 2710 ± 530 | 2790 ± 80 | – | –
CC[C@H](C)[C@H](N)C(=O)NCC(=O)OC[C@H]1O[C@@H](n2cc(F)c(=O)[nH]c2=O)C[C@@H]1O [5′-L-isoleucyl-L-glycyl-floxuridine, 5′-L-Isoleucyl-L-glycyl-floxuridine] | 33.5 ± 2.4 | 9.5 ± 0.5 | 20.5 ± 1.1 | 25.1 ± 5.8 | 18.7 ± 1.4 | 223 ± 54 | 390 ± 10 | 290 | 440 ± 20 | – | –
CC[C@H](C)[C@H](N)C(=O)OC[C@H]1O[C@@H](n2cc(F)c(=O)[nH]c2=O)C[C@@H]1O [5′-L-isoleucyl-floxuridine] | 1194.5 ± 660.6 | 271.4 ± 3.2 | 192.3 ± 31.8 | 198.0 ± 70.2 | 139.9 ± 15.3 | >500 | 720 ± 30 | 4120 ± 1750 | 2380 ± 120 | – | –
CC(C)C[C@H](N)C(=O)NCC(=O)OC[C@H]1O[C@@H](n2cc(F)c(=O)[nH]c2=O)C[C@@H]1O [5′-L-leucyl-L-glycyl-floxuridine, 5′-L-Leucyl-L-glycyl-floxuridine] | 23.2 ± 4.1 | 6.7 ± 0.3 | 4.1 ± 0.1 | 3.6 ± 0.8 | 3.9 ± 1.1 | 138 ± 11 | 3800 ± 600 | 510 ± 30 | 340 ± 10 | – | –
CC(C)C[C@H](N)C(=O)OC[C@H]1O[C@@H](n2cc(F)c(=O)[nH]c2=O)C[C@@H]1O [5′-L-leucyl-floxuridine] | 83.2 ± 1.7 | 82.4 ± 8.7 | 3.2 ± 0.2 | 2.0 ± 0.1 | 4.7 ± 2.1 | – | 3510 ± 110 | 2600 ± 160 | 1450 ± 70 | – | –
N[C@@H](Cc1ccccc1)C(=O)NCC(=O)OC[C@H]1O[C@@H](n2cc(F)c(=O)[nH]c2=O)C[C@@H]1O [5′-L-phenylalanyl-L-glycyl-floxuridine, 5′-L-Phenylalanyl-L-glycyl-floxuridine] | 132.1 ± 10.2 | 9.7 ± 0.8 | 6.3 ± 0.6 | 10.2 ± 0.3 | 4.3 ± 0.9 | 119 ± 30 | 780 ± 560 | 880 ± 220 | 790 ± 20 | – | –
N[C@@H](Cc1ccccc1)C(=O)N[C@@H](Cc1ccc(O)cc1)C(=O)OC[C@H]1O[C@@H](n2cc(F)c(=O)[nH]c2=O)C[C@@H]1O [5′-L-phenylalanyl-L-tyrosyl-floxuridine, 5′-L-Phenylalanyl-L-tyrosyl-floxuridine] | 233.9 ± 6.6 | 80.6 ± 3.7 | 103.8 ± 55.5 | 59.7 ± 1.4 | 42.8 ± 0.0 | >500 | 660 ± 250 | 610 ± 180 | 1200 ± 160 | not affected | –
N[C@@H](Cc1ccccc1)C(=O)OC[C@H]1O[C@@H](n2cc(F)c(=O)[nH]c2=O)C[C@@H]1O [5′-L-phenylalanyl-floxuridine] | 187.0 ± 19.0 | 62.8 ± 0.8 | 11.1 ± 9.9 | 11.8 ± 1.7 | 3.0 ± 0.1 | >500 | 1990 ± 820 | 1970 ± 90 | 3710 ± 2130 | – | –
CC(C)[C@H](N)C(=O)OC[C@H]1O[C@@H](n2cc(F)c(=O)[nH]c2=O)C[C@@H]1O [5′-L-valyl-floxuridine] | 304.0 ± 33.3 | 131.5 ± 54.1 | 9.4 ± 0.5 | 18.7 ± 6.7 | 5.2 ± 2.4 | – | 1880 ± 180 | 2910 ± 380 | 2410 ± 280 | – | –
NCC(=O)N1CCC[C@H]1C(=O)O [glycylproline (Gly-Pro), glycylproline] (H-Gly-Pro-OH) | – | – | – | – | – | – | – | – | – | – | 29500 ± 6500
CN(CC(=O)O)C(=O)CN [glycylsarcosine (Gly-Sar), glycylsarcosine] (H-Gly-[Sar]-OH) | – | – | – | – | – | – | – | – | – | – | 25700 ± 8100
